# Measured values: ChEMBL document CHEMBL1121389, “Mono- and diaryl-2-quinuclidinylcarbinols with local anesthetic and antiarrhythmic activity” (1980)
# Key:
# Canis familiaris [1] = organism: Canis familiaris; test: Duration of the reversal of ouabain induced arrhythmia was measured; format: functional, Canis lupus familiaris
# Procedure, shortened: (§1)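 Dogs anesthetized with pentobarbital 35 mg/kg. Ouabain given iv at 40 μg/kg, then 20 μg/kg 30 min later, then 10 μg/kg every 15 min until ventricular tachycardia persisted. About 20 min after the last ouabain dose, compound given iv over 3 min, starting at 5 mg/kg. Further 5 or 10 mg/kg doses given at 15-min intervals, up to 15 or 20 mg/kg, until sinus rhythm returned. Dogs observed 2 h.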
# Canis familiaris [2] = organism: Canis familiaris; test: Concentration required to reverse ouabain induced arrhythmia in dogs; format: functional, Canis lupus familiaris; procedure, shortened: as §1
# Canis familiaris [3] = test: Heart rate of the dog was measured after ouabain administration to dogs; format: functional, Canis lupus familiaris; procedure, shortened: as §1
# Cavia porcellus = test: Local anesthetic activity using modification of the guinea pig intracutaneous wheal method.; format: functional
# Procedure, shortened: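 Guinea pigs, four per test. Each animal received four intracutaneous injections: propranolol standard at 0.6 and 0.2%, test high dose 0.6-2% and low dose 0.2-0.67%. Wheals marked. Skin pricked with a 23-gauge needle six times inside and six times outside the wheal every 5 min up to 30 min. Activity expressed relative to propranolol with 95% confidence limits.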
# Canis familiaris [4] = test: Heart rate of the dog was measured after drug administration to dogs; format: functional, Canis lupus familiaris; procedure, shortened: as §1
# Canis familiaris [5] = organism: Canis familiaris; test: Number of dogs used ouabain induced arrhythmia; format: functional, Canis lupus familiaris; procedure, shortened: as §1
# Canis familiaris [6] = organism: Canis familiaris; test: Concentration of ouabain required to induce arrhythmia in dogs; format: functional, Canis lupus familiaris; procedure, shortened: as §1
# Canis familiaris [7] = organism: Canis familiaris; test: Number of dogs reverted ouabain induced arrhythmia; format: functional, Canis lupus familiaris; procedure, shortened: as §1
# Canis familiaris [8] = organism: Canis familiaris; test: Number of dogs reverted in ouabain induced arrhythmia; format: functional, Canis lupus familiaris; procedure, shortened: as §1
# Canis familiaris [9] = organism: Canis familiaris; test: Number of dogs used in ouabain induced arrhythmia; format: functional, Canis lupus familiaris; procedure, shortened: as §1
structure (smiles),measurement,setting,value
COc1ccc(Br)cc1C(O)(c1cc(Br)ccc1OC)C1CC2CCN1CC2 (stereo not drawn),Duration of reversal,Canis familiaris [1],>120 min
same,Dose,Canis familiaris [2],10 mg/kg
same,Heart rate,Canis familiaris [3],210 min⁻¹
same,Activity,Cavia porcellus,0.92
same,Heart rate,Canis familiaris [4],162 min⁻¹
same,No. of dogs used,Canis familiaris [5],1
same,Ouabain,Canis familiaris [6],70 µg/kg
same,No. of dogs reverted,Canis familiaris [7],1
COc1ccc(C(O)(c2ccc(OC)cc2)C2CC3CCN2CC3)cc1 (stereo not drawn),Duration of reversal,Canis familiaris [1],14 min
same,Dose,Canis familiaris [2],5 mg/kg
same,Heart rate,Canis familiaris [3],240 min⁻¹
same,Activity,Cavia porcellus,0.54
same,Heart rate,Canis familiaris [4],168 min⁻¹
same,No. of dogs used,Canis familiaris [5],1
same,Ouabain,Canis familiaris [6],60 µg/kg
same,No. of dogs reverted,Canis familiaris [7],1
OC(c1ccco1)(c1ccco1)C1CC2CCN1CC2 (stereo not drawn),Duration of reversal,Canis familiaris [1],>120 min
same,Dose,Canis familiaris [2],15 mg/kg
same,Heart rate,Canis familiaris [3],240 min⁻¹
same,Activity,Cavia porcellus,0.27
same,Heart rate,Canis familiaris [4],180 min⁻¹
same,No. of dogs used,Canis familiaris [5],1
same,Ouabain,Canis familiaris [6],70 µg/kg
same,No. of dogs reverted,Canis familiaris [7],1
COc1ccc([C@](O)(c2cc(Br)ccc2OC)C2CC3CCN2CC3)cc1 (stereo partly drawn),Duration of reversal,Canis familiaris [1],0 min
same,Dose,Canis familiaris [2],15 mg/kg
same,Heart rate,Canis familiaris [3],180 min⁻¹
same,Activity,Cavia porcellus,1.2
same,Heart rate,Canis familiaris [4],160 min⁻¹
same,No. of dogs used,Canis familiaris [5],1
same,Ouabain,Canis familiaris [6],100 µg/kg
same,No. of dogs reverted,Canis familiaris [7],0
OC(c1ccccc1)(c1ccccc1)C1CC2CCN1CC2 (stereo not drawn),Duration of reversal,Canis familiaris [1],>120 min
same,Dose,Canis familiaris [2],5 mg/kg
same,Heart rate,Canis familiaris [3],228 min⁻¹
same,Activity,Cavia porcellus,0.85
same,Heart rate,Canis familiaris [4],186 min⁻¹
same,No. of dogs used,Canis familiaris [5],2
same,Ouabain,Canis familiaris [6],70 µg/kg
same,No. of dogs reverted,Canis familiaris [7],2
OC(c1ccccc1)(c1nccs1)C1CC2CCN1CC2 (stereo not drawn),Duration of reversal,Canis familiaris [1],>120 min
same,Dose,Canis familiaris [2],6.4 mg/kg
same,Heart rate,Canis familiaris [3],207 min⁻¹
same,Activity,Cavia porcellus,0.25
same,Heart rate,Canis familiaris [4],150 min⁻¹
same,No. of dogs used,Canis familiaris [5],2
same,Ouabain,Canis familiaris [6],75 µg/kg
same,No. of dogs reverted,Canis familiaris [7],1
O[C@H](c1ccccc1)[C@@H]1CC2CCN1CC2 (relative stereo),Activity,Cavia porcellus,0.25
Cn1ccnc1[C@@H](O)[C@@H]1CC2CCN1CC2 (relative stereo),Activity,Cavia porcellus,0.61
O[C@H](c1ccncc1)[C@@H]1CC2CCN1CC2 (relative stereo),Activity,Cavia porcellus,0.08
O[C@H](c1ccc(Cl)cc1)[C@@H]1CC2CCN1CC2 (relative stereo),Duration of reversal,Canis familiaris [1],0 min
same,Dose,Canis familiaris [2],15 mg/kg
same,Heart rate,Canis familiaris [3],222 min⁻¹
same,Activity,Cavia porcellus,0.43
same,Heart rate,Canis familiaris [4],160 min⁻¹
same,No. of dogs used,Canis familiaris [5],1
same,Ouabain,Canis familiaris [6],70 µg/kg
same,No. of dogs reverted,Canis familiaris [7],0
Cc1ccc([C@@H](O)[C@@H]2CC3CCN2CC3)cc1 (relative stereo),Activity,Cavia porcellus,0.23
CC(C)(C)[C@@H](O)[C@@H]1CC2CCN1CC2 (relative stereo),Activity,Cavia porcellus,0.13
O[C@H](c1ccco1)[C@@H]1CC2CCN1CC2 (relative stereo),Activity,Cavia porcellus,0.09
O[C@H](C1=C2C=CC=CC(=CC=C1)C2)[C@@H]1CC2CCN1CC2 (relative stereo),Duration of reversal,Canis familiaris [1],>120 min
same,No. of dogs reverted,Canis familiaris [8],1
same,Dose,Canis familiaris [2],15 mg/kg
same,Heart rate,Canis familiaris [3],216 min⁻¹
same,Activity,Cavia porcellus,0.99
same,Heart rate,Canis familiaris [4],156 min⁻¹
same,Ouabain,Canis familiaris [6],70 µg/kg
same,No. of dogs used,Canis familiaris [9],1
O[C@@H](c1ccccc1)[C@@H]1CC2CCN1CC2 (relative stereo),Activity,Cavia porcellus,0.18
"O[C@H](c1nccs1)[C@@H]1CC2CCN1CC2 (single isomer, unassigned)",Activity,Cavia porcellus,0.8
Cc1ccc(C(O)(c2ccc(C)cc2)C2CC3CCN2CC3)cc1 (stereo in doubt; 21),Duration of reversal,Canis familiaris [1],85 min
same,Dose,Canis familiaris [2],11.7 mg/kg
same,Heart rate,Canis familiaris [3],220 min⁻¹
same,Activity,Cavia porcellus,0.86
same,Heart rate,Canis familiaris [4],134 min⁻¹
same,No. of dogs used,Canis familiaris [5],3
same,Ouabain,Canis familiaris [6],83 µg/kg
same,No. of dogs reverted,Canis familiaris [7],3
CCN(CC)CC(=O)Nc1c(C)cccc1C [LIDOCAINE],Duration of reversal,Canis familiaris [1],51 min
same,Dose,Canis familiaris [2],5 mg/kg
same,Heart rate,Canis familiaris [3],223 min⁻¹
same,Activity,Cavia porcellus,0.66
same,Heart rate,Canis familiaris [4],169 min⁻¹
same,No. of dogs used,Canis familiaris [5],5
same,Ouabain,Canis familiaris [6],74 µg/kg
same,No. of dogs reverted,Canis familiaris [7],5
CC(C)NCC(O)COc1cccc2ccccc12 (stereo not drawn) [PROPRANOLOL],Duration of reversal,Canis familiaris [1],80 min
same,Dose,Canis familiaris [2],5 mg/kg
same,Heart rate,Canis familiaris [3],211 min⁻¹
same,Heart rate,Canis familiaris [4],138 min⁻¹
same,No. of dogs used,Canis familiaris [5],5
same,Ouabain,Canis familiaris [6],72 µg/kg
same,No. of dogs reverted,Canis familiaris [7],5
C=C[C@H]1CN2CC[C@H]1C[C@@H]2[C@@H](O)c1ccnc2ccc(OC)cc12 [QUINIDINE],Duration of reversal,Canis familiaris [1],31 min
same,Dose,Canis familiaris [2],9 mg/kg
same,Heart rate,Canis familiaris [3],211 min⁻¹
same,Activity,Cavia porcellus,1.15
same,Heart rate,Canis familiaris [4],170 min⁻¹
same,No. of dogs used,Canis familiaris [5],13
same,Ouabain,Canis familiaris [6],59 µg/kg
same,No. of dogs reverted,Canis familiaris [7],10
